Data set [1] in a line: Metabolic stability in mouse liver microsomes assessed as parent compound remaining at 1 uM measured upto 60 mins in presence of NADPH by LC-MS/MS analysis. The note with it: read-out: Stabilty. Format: ADME, Microsome.
Data set [2] is described as follows: Metabolic stability in rat liver microsomes assessed as parent compound remaining at 1 uM measured upto 60 mins in presence of NADPH by LC-MS/MS analysis. The class given is ADME, Microsome. The note with it: read-out: Stabilty.
The nature of data set [3]: Metabolic stability in human liver microsomes assessed as parent compound remaining at 1 uM measured upto 60 mins in presence of NADPH by LC-MS/MS analysis. The note with it: read-out: Stabilty. The class given is ADME, Microsome.
Another data set is described as follows: in vitro. Particulars: human, Caco-2.
Data set [4] in a line: Initial plasma concentration in CD1 mouse at 3 mg/kg, iv by LC-MS/MS analysis. The class given is ADME, organism-based.
Data set [5] in a line: Initial plasma concentration in Wistar rat at 3 mg/kg, iv by LC-MS/MS analysis. The class given is ADME, organism-based.
A short description of data set [6]: Initial plasma concentration in dog at 1 mg/kg, iv by LC-MS/MS analysis. Format: ADME, organism-based, Canis lupus familiaris.
The nature of data set [7]: AUC (0 to t) in CD-1 mouse at 3 mg/kg, iv measured up to 24 hrs by LC-MS/MS analysis. Set-up: route intravenous, dose 3 mg/kg, time <=24. Particulars: in vivo. The class given is ADME, organism-based.
Data set [8] is described as follows: AUC (0 to t) in Wistar rat at 3 mg/kg, iv measured up to 24 hrs by LC-MS/MS analysis. Format: ADME, organism-based. Set-up: route intravenous, dose 3 mg/kg, time <=24. The note with it: in vivo.
Data set [9] can be described thus: AUC (0 to t) in dog at 1 mg/kg, iv measured up to 24 hrs by LC-MS/MS analysis. Format: ADME, organism-based, Canis lupus familiaris. More on the design: route intravenous, dose 1 mg/kg, time <=24. Particulars: in vivo.
Data set [10] can be described thus: Volume of distribution in CD1 mouse at 3 mg/kg, iv measured up to 24 hrs by LC-MS/MS analysis. Particulars: in vivo. Format: ADME, organism-based.
Data set [11] in a line: Volume of distribution in Wistar rat at 3 mg/kg, iv measured up to 24 hrs by LC-MS/MS analysis. The note with it: in vivo. Format: ADME, organism-based.
Data set [12] in a line: Volume of distribution in dog at 1 mg/kg, iv measured up to 24 hrs by LC-MS/MS analysis. Particulars: in vivo. Format: ADME, organism-based, Canis lupus familiaris.
Data set [13] can be described thus: Clearance in CD1 mouse at 3 mg/kg, iv measured up to 24 hrs by LC-MS/MS analysis. The class given is ADME, organism-based. Particulars: in vivo.
The nature of data set [14]: Clearance in Wistar rat at 3 mg/kg, iv measured up to 24 hrs by LC-MS/MS analysis. The class given is ADME, organism-based. The note with it: in vivo.
The nature of data set [15]: Clearance in dog at 1 mg/kg, iv measured up to 24 hrs by LC-MS/MS analysis. Format: ADME, organism-based, Canis lupus familiaris. Particulars: in vivo.
A short description of data set [16]: Half life in CD1 mouse at 3 mg/kg, iv measured up to 24 hrs by LC-MS/MS analysis. Particulars: in vivo. Format: ADME, organism-based.
A short description of data set [17]: Half life in Wistar rat at 3 mg/kg, iv measured up to 24 hrs by LC-MS/MS analysis. Format: ADME, organism-based. The note with it: in vivo.
The nature of data set [18]: Half life in dog at 1 mg/kg, iv measured up to 24 hrs by LC-MS/MS analysis. Format: ADME, organism-based, Canis lupus familiaris. Particulars: in vivo.
Data set [19] in a line: Cmax in CD1 mouse at 10 mg/kg, po measured up to 24 hrs by LC-MS/MS analysis. Format: ADME, organism-based. More on the design: route oral, dose 10 mg/kg, time <=24. The note with it: in vivo.
Data set [20] is described as follows: Cmax in Wistar rat at 10 mg/kg, po measured up to 24 hrs by LC-MS/MS analysis. Format: ADME, organism-based. More on the design: route oral, dose 10 mg/kg, time <=24. Particulars: in vivo.
A short description of data set [21]: Cmax in dog at 10 mg/kg, po measured up to 24 hrs by LC-MS/MS analysis. The class given is ADME, organism-based, Canis lupus familiaris. Set-up: route oral, dose 10 mg/kg, time <=24. The note with it: in vivo.
Data set [22] can be described thus: AUC (0 to t) in CD-1 mouse at 10 mg/kg, po measured up to 24 hrs by LC-MS/MS analysis. The class given is ADME, organism-based. More on the design: route oral, dose 10 mg/kg, time <=24. Particulars: in vivo.
Data set [23] in a line: AUC (0 to t) in Wistar rat at 10 mg/kg, po measured up to 24 hrs by LC-MS/MS analysis. Format: ADME, organism-based. Set-up: route oral, dose 10 mg/kg, time <=24. Particulars: in vivo.
Data set [24] can be described thus: AUC (0 to t) in dog at 10 mg/kg, po measured up to 24 hrs by LC-MS/MS analysis. The note with it: in vivo. The class given is ADME, organism-based, Canis lupus familiaris. Set-up: route oral, dose 10 mg/kg, time <=24.
Data set [25] can be described thus: Tmax in CD1 mouse at 10 mg/kg, po measured up to 24 hrs by LC-MS/MS analysis. Particulars: in vivo. The class given is ADME, organism-based.
The nature of data set [26]: Tmax in Wistar rat at 10 mg/kg, po measured up to 24 hrs by LC-MS/MS analysis. The class given is ADME, organism-based. Particulars: in vivo.
A short description of data set [27]: Tmax in dog at 10 mg/kg, po measured up to 24 hrs by LC-MS/MS analysis. The note with it: in vivo. Format: ADME, organism-based, Canis lupus familiaris.
Data set [28] in a line: Oral bioavailability in CD1 mouse at 10 mg/kg measured up to 24 hrs by LC-MS/MS analysis. Format: ADME, organism-based. Particulars: in vivo.
Data set [29] can be described thus: Oral bioavailability in Wistar rat at 10 mg/kg measured up to 24 hrs by LC-MS/MS analysis. The note with it: in vivo. The class given is ADME, organism-based.
Data set [30] is described as follows: Oral bioavailability in dog at 10 mg/kg measured up to 24 hrs by LC-MS/MS analysis. Format: ADME, organism-based, Canis lupus familiaris. The note with it: in vivo.
The nature of data set [31]: Drug concentration in human OCI-LY3 cells xenografted SCID Beige mouse plasma at 25 mg/kg, po administered via gavage for 14 days and measured at 2 hrs post last dose by LC-MS/MS analysis. The class given is ADME, organism-based. The note with it: time 14 day. An outline of the steps:
(§1)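 Xenograft-bearing mice (OCI-Ly3) were given oral doses of 25, 50, 100 or 200 mg/kg once daily. Plasma and tumor were collected 2 h after the final dose on day 15. Results are reported as mean plasma concentration (ng/mL) and mean tumor concentration (ng/g) for each dose group.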

A short description of data set [32]: Drug concentration in human OCI-LY3 cells xenografted SCID Beige mouse tumor at 25 mg/kg, po administered via gavage for 14 days and measured at 2 hrs post last dose by LC-MS/MS analysis. Format: ADME, organism-based, Neoplasm. Particulars: time 14 day, read-out: Ct. An outline of the steps:
as §1

Data set [33] in a line: Drug concentration in human OCI-LY3 cells xenografted SCID Beige mouse plasma at 50 mg/kg, po administered via gavage for 14 days and measured at 2 hrs post last dose by LC-MS/MS analysis. Format: ADME, organism-based. Particulars: time 14 day. An outline of the steps:
as §1

Data set [34] can be described thus: Drug concentration in human OCI-LY3 cells xenografted SCID Beige mouse tumor at 50 mg/kg, po administered via gavage for 14 days and measured at 2 hrs post last dose by LC-MS/MS analysis. The class given is ADME, organism-based, Neoplasm. The note with it: time 14 day, read-out: Ct. The essentials: as §1
A short description of data set [35]: Drug concentration in human OCI-LY3 cells xenografted SCID Beige mouse plasma at 100 mg/kg, po administered via gavage for 14 days and measured at 2 hrs post last dose by LC-MS/MS analysis. Format: ADME, organism-based. The note with it: time 14 day. An outline of the steps:
as §1

Data set [36] can be described thus: Drug concentration in human OCI-LY3 cells xenografted SCID Beige mouse tumor at 100 mg/kg, po administered via gavage for 14 days and measured at 2 hrs post last dose by LC-MS/MS analysis. Format: ADME, organism-based, Neoplasm. The note with it: time 14 day, read-out: Ct. The essentials:
as §1

Data set [37] in a line: Drug concentration in human OCI-LY3 cells xenografted SCID Beige mouse plasma at 200 mg/kg, po administered via gavage for 14 days and measured at 2 hrs post last dose by LC-MS/MS analysis. Format: ADME, organism-based. Particulars: time 14 day. An outline of the steps: as §1
A short description of data set [38]: Drug concentration in human OCI-LY3 cells xenografted SCID Beige mouse tumor at 200 mg/kg, po administered via gavage for 14 days and measured at 2 hrs post last dose by LC-MS/MS analysis. The class given is ADME, organism-based, Neoplasm. The note with it: time 14 day, read-out: Ct. An outline of the steps: as §1
The nature of data set [39]: Fraction unbound in human OCI-LY3 cells xenografted SCID Beige mouse plasma at 200 mg/kg, po after 24 hrs by equilibrium dialysis method. Format: ADME, organism-based. Particulars: in vivo. The essentials:
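Mouse plasma protein binding is the mean of 2 determinations. It was applied to the plasma exposures at 12 and 24 h in the OCI-Ly3 PK/PD study to estimate unbound plasma levels.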

Bounds are passed on as bounds.

For `CCC1(O)CCCN(c2nc3nc(N4CCOCC4)oc3cc2NC(=O)c2coc(-c3ccnc(C)c3)n2)C1` (stereo unspecified), the figures for the remaining at 1 h, 1 µM in data set [1], in data set [2] and in [3] were 91%, above 95% and above 95%, respectively. For the same compound, in “in vitro”, the apical-to-basolateral permeability (Papp A→B) at 2 h, 10 µM is 8.5 ×10⁻⁶ cm/s.

Regarding `Cc1cc(-c2nc(C(=O)Nc3cc4oc(N5CCOCC5)nc4nc3N3CCC(F)CC3)co2)ccn1`, the remaining at 1 h, 1 µM in [1] is 50%; in [2], 68%; in [3], 69%.

Consider `Cc1cc(-c2nc(C(=O)Nc3cc4oc(N5CCOCC5)nc4nc3N3CCCC(F)C3)co2)ccn1` (stereo unspecified), for which the remaining at 1 h, 1 µM in data set [1] was 89%; in data set [2], 91%; in [3] it was 67%. Further, in the data set “in vitro”, the apparent permeability from apical to basolateral (Papp A→B) at 2 h, 10 µM came to 15.8 ×10⁻⁶ cm/s.

On to `Nc1ccc(-c2cccc(C(=O)Nc3ccc4nc(N5CCOCC5)oc4c3)n2)cn1`, for which, in the data set “in vitro”, the Papp A→B at 2 h, 10 µM was found to be 21.4 ×10⁻⁶ cm/s.

For the compound `O=C(Nc1cc2oc(N3CCOCC3)nc2nc1C1CC1)c1coc(N2CC[C@H](O)C2)n1`, the remaining at 1 h, 1 µM in [1] is above 95%; in data set [2], above 95%; in data set [3], 90%. The same compound yielded a Papp A→B at 2 h, 10 µM in “in vitro” of 21 ×10⁻⁶ cm/s.

Turning to `Cc1cc(-c2nc(C(=O)Nc3cc4oc(N5CCOCC5)nc4nc3N3CC[C@@H](O)C3)co2)ccn1` [EMAVUSERTIB], the remaining at 1 h, 1 µM in [1], in data set [2] and in data set [3] was above 95% each time. Besides, the C0 in [4] worked out at 7480 ng/mL; in data set [5], 27700 ng/mL; in data set [6], 1960 ng/mL. The area under the curve AUC(0-t) at 24 h stood at 5270 ng·h/mL in data set [7]; 112000 ng·h/mL in data set [8]; 6060 ng·h/mL in [9]; 12500 ng·h/mL in [22]; 171000 ng·h/mL in [23]; 86500 ng·h/mL in data set [24]. The Vd in data set [10] is 0.661 L/kg; in [11], 2 L/kg; in data set [12], 0.5 L/kg. Moreover, the clearance in [13] is 9.27 mL/min/kg; in data set [15], 3.1 mL/min/kg. In addition, the CL in data set [14] worked out at 0.4 mL/min/kg. The half-life in [16] and in [18] was 2.6 h in each case. Further, the t1/2 in data set [17] worked out at 5.3 h. In addition, the results for the Cmax in data set [19], in [20] and in [21] were 6620 ng/mL, 22100 ng/mL and 12800 ng/mL, respectively. For the same compound, the figures for the time to peak (Tmax) in data set [25], in data set [26] and in [27] were 0.5 h, 1.2 h and 1.17 h, respectively. Also, the bioavailability in [28] was found to be 71%; in data set [29] it was 46%; in data set [30], 100%. Also, the concentration at 336 h turned out to be 5080 ng/mL in data set [31]; 2670 ng/g in data set [32]; 11600 ng/mL in [33]; 8290 ng/g in [34]; 23300 ng/mL in data set [35]; 17900 ng/g in data set [36]. Besides, the values for the concentration at 336 h in data set [37] and in data set [38] were 39100 ng/mL and 37000 ng/g, respectively. Further, the “Cp(f)” value in data set [39] amounted to 49.3 ng/mL. Also, the Papp A→B at 2 h, 10 µM in the data set “in vitro” came out at 8.9 ×10⁻⁶ cm/s.

The values are drawn from ChEMBL document CHEMBL4665913, “Discovery of CA-4948, an Orally Bioavailable IRAK4 Inhibitor for Treatment of Hematologic Malignancies” (ACS Med Chem Lett, 2020).
